One block for each molecule: values may come before it.
Key:
[1] = tested on: Rattus norvegicus; experiment: Hypolipidemic activity in Wistar rat assessed as reduction in plasma cholesterol level at 437 umol/kg/day administered through diet for 4 days; type: functional; conditions: 96 h
Method in brief: (§1)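 Young male Wistar rats, 170-190 g initial weight, groups of six, given compound mixed thoroughly into Purina Lab Chow ad libitum for 4 or 10 days as stated. Daily dose calculated from food consumption and body weight. Bled by cardiac puncture at end of treatment; plasma cholesterol measured by automated procedure. Expressed as percent reduction versus simultaneous untreated control group; Student's t test.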

[2] = tested on: Rattus norvegicus; experiment: Increase in liver weight in Wistar rat at 437 umol/kg/day administered through diet for 4 days; type: ADME, organism-based; conditions: in vivo, po, 96 h
[3] = tested on: Rattus norvegicus; experiment: Increase in cholesterol level in Wistar rat liver at 437 umol/kg/day administered through diet for 4 days; type: ADME, organism-based; conditions: in vivo, po, 96 h
[4] = tested on: Rattus norvegicus; experiment: Hypolipidemic activity in Wistar rat assessed as reduction in plasma triglyceride level at 437 umol/kg/day administered through diet for 4 days; type: functional; conditions: 96 h
[5] = tested on: Rattus norvegicus; experiment: Increase in liver weight in Wistar rat at 351 umol/kg/day administered through diet for 4 days; type: ADME, organism-based; conditions: in vivo, po, 96 h
[6] = tested on: Rattus norvegicus; experiment: Increase in cholesterol level in Wistar rat liver at 351 umol/kg/day administered through diet for 4 days; type: ADME, organism-based; conditions: in vivo, po, 96 h
[7] = tested on: Rattus norvegicus; experiment: Hypolipidemic activity in Wistar rat assessed as reduction in plasma triglyceride level at 351 umol/kg/day administered through diet for 4 days; type: functional; conditions: 96 h
Method in brief: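 Young male Wistar rats, 170-190 g at start, six per group, given compound mixed into Purina Lab Chow, fed ad libitum for 4 or 10 days. Daily dose calculated from food consumption and body weight. Rats bled by cardiac puncture at end of treatment. Plasma triglycerides determined by automated procedure. Expressed as percent reduction versus a concurrent untreated control group, Student's t test.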

[8] = tested on: Rattus norvegicus; experiment: Hypolipidemic activity in Wistar rat assessed as reduction in plasma cholesterol level at 351 umol/kg/day administered through diet for 4 days; type: functional; conditions: 96 h
Method in brief: (§2)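 Young male Wistar rats, 170-190 g at start, in groups of six, given compound mixed into Purina Lab Chow ad libitum for 4 or 10 days as stated. Daily dose was calculated from food consumption and body weight. Plasma was taken by cardiac puncture at the end and cholesterol measured by automated procedure. Results are % reduction versus a concurrent untreated control group, with Student's t test.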

[9] = tested on: Rattus norvegicus; experiment: Hypolipidemic activity in Wistar rat assessed as reduction in plasma triglyceride level at 422 umol/kg/day administered through diet for 4 days; type: functional; conditions: 96 h
[10] = tested on: Rattus norvegicus; experiment: Increase in liver weight in Wistar rat at 422 umol/kg/day administered through diet for 4 days; type: ADME, organism-based; conditions: in vivo, po, 96 h
[11] = tested on: Rattus norvegicus; experiment: Increase in cholesterol level in Wistar rat liver at 422 umol/kg/day administered through diet for 4 days; type: ADME, organism-based; conditions: in vivo, po, 96 h
[12] = tested on: Rattus norvegicus; experiment: Hypolipidemic activity in Wistar rat assessed as reduction in plasma cholesterol level at 422 umol/kg/day administered through diet for 4 days; type: functional; conditions: 96 h; method in brief: as §1
[13] = tested on: Rattus norvegicus; experiment: Hypolipidemic activity in Wistar rat assessed as reduction in plasma cholesterol level at 204 umol/kg/day administered through diet for 10 days; type: functional; conditions: 240 h; method in brief: as §2
[14] = tested on: Rattus norvegicus; experiment: Hypolipidemic activity in Wistar rat assessed as reduction in plasma cholesterol level at 398 umol/kg/day administered through diet for 10 days; type: functional; conditions: 240 h; method in brief: as §2
[15] = tested on: Rattus norvegicus; experiment: Increase in cholesterol level in Wistar rat liver at 385 umol/kg/day administered through diet for 10 days; type: ADME, organism-based; conditions: in vivo, po, 240 h
[16] = tested on: Rattus norvegicus; experiment: Increase in cholesterol level in Wistar rat liver at 204 umol/kg/day administered through diet for 10 days; type: ADME, organism-based; conditions: in vivo, po, 240 h
[17] = tested on: Rattus norvegicus; experiment: Hypolipidemic activity in Wistar rat assessed as reduction in plasma triglyceride level at 398 umol/kg/day administered through diet for 10 days; type: functional; conditions: 240 h
Method in brief: (§3)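 Young male Wistar rats (170-190 g initial weight), groups of six, fed test compound mixed into Purina Lab Chow ad libitum; daily dose calculated from food consumption and body weight. Bled by cardiac puncture at end of treatment; plasma triglycerides measured by automated procedure. Results given as percent reduction versus a simultaneous untreated control group, with significance by Student's t test.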

[18] = tested on: Rattus norvegicus; experiment: Increase in cholesterol level in Wistar rat liver at 398 umol/kg/day administered through diet for 10 days; type: ADME, organism-based; conditions: in vivo, po, 240 h
[19] = tested on: Rattus norvegicus; experiment: Increase in liver weight in Wistar rat at 398 umol/kg/day administered through diet for 10 days; type: ADME, organism-based; conditions: in vivo, po, 240 h
[20] = tested on: Rattus norvegicus; experiment: Hypolipidemic activity in Wistar rat assessed as reduction in plasma triglyceride level at 204 umol/kg/day administered through diet for 10 days; type: functional; conditions: 240 h
Method in brief: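 Young male Wistar rats, 170-190 g initial weight, six per group, fed drug mixed thoroughly into Purina Lab Chow ad libitum for the stated days; daily dose calculated from food consumption and body weight. Bled by cardiac puncture at end; plasma cholesterol and triglycerides by automated procedures, expressed as percent reduction versus simultaneous untreated controls; Student's t test.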

[21] = tested on: Rattus norvegicus; experiment: Increase in liver weight in Wistar rat at 385 umol/kg/day administered through diet for 10 days; type: ADME, organism-based; conditions: in vivo, po, 240 h
[22] = tested on: Rattus norvegicus; experiment: Hypolipidemic activity in Wistar rat assessed as reduction in plasma triglyceride level at 385 umol/kg/day administered through diet for 10 days; type: functional; conditions: 240 h; method in brief: as §3
[23] = tested on: Rattus norvegicus; experiment: Increase in liver weight in Wistar rat at 204 umol/kg/day administered through diet for 10 days; type: ADME, organism-based; conditions: in vivo, po, 240 h
[24] = tested on: Rattus norvegicus; experiment: Hypolipidemic activity in Wistar rat assessed as reduction in plasma cholesterol level at 385 umol/kg/day administered through diet for 10 days; type: functional; conditions: 240 h; method in brief: as §2
[25] = tested on: Rattus norvegicus; experiment: Hypolipidemic activity in Wistar rat assessed as reduction in plasma triglyceride level at 439 umol/kg/day administered through diet for 4 days; type: functional; conditions: 96 h
Method in brief: (§4)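 Young male Wistar rats (initial weight 170-190 g), groups of six, fed compound mixed into Purina Lab Chow ad libitum for 4 or 10 days; daily dose calculated from food consumption and body weight. Bled by cardiac puncture; plasma cholesterol and triglycerides by automated procedures; percent reduction versus simultaneous untreated controls, Student's t test.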

[26] = tested on: Rattus norvegicus; experiment: Increase in cholesterol level in Wistar rat liver at 419 umol/kg/day administered through diet for 10 days; type: ADME, organism-based; conditions: in vivo, po, 240 h
Method in brief: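 Male Wistar rats (170-190 g), six per group, given compound by admixture to lab chow ad libitum for 4 or 10 days, dose derived from food intake. Liver cholesterol determined by automated procedure, expressed as mg/g wet tissue, compared with an untreated control group by Student's t test.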

[27] = tested on: Rattus norvegicus; experiment: Increase in liver weight in Wistar rat at 439 umol/kg/day administered through diet for 4 days; type: ADME, organism-based; conditions: in vivo, po, 96 h
Method in brief: (§5)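 Male Wistar rats (170-190 g initial), groups of six, dosed via diet ad libitum for 4 or 10 days, daily dose from food consumption. Liver wet weight measured, expressed as g/100 g final body weight, compared with untreated controls run simultaneously.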

[28] = tested on: Rattus norvegicus; experiment: Hypolipidemic activity in Wistar rat assessed as reduction in plasma triglyceride level at 417 umol/kg/day administered through diet for 10 days; type: functional; conditions: 240 h
[29] = tested on: Rattus norvegicus; experiment: Increase in liver weight in Wistar rat at 419 umol/kg/day administered through diet for 10 days; type: ADME, organism-based; conditions: in vivo, po, 240 h; method in brief: as §5
[30] = tested on: Rattus norvegicus; experiment: Increase in cholesterol level in Wistar rat liver at 417 umol/kg/day administered through diet for 10 days; type: ADME, organism-based; conditions: in vivo, po, 240 h
[31] = tested on: Rattus norvegicus; experiment: Hypolipidemic activity in Wistar rat assessed as reduction in plasma cholesterol level at 417 umol/kg/day administered through diet for 10 days; type: functional; conditions: 240 h; method in brief: as §2
[32] = tested on: Rattus norvegicus; experiment: Hypolipidemic activity in Wistar rat assessed as reduction in plasma triglyceride level at 419 umol/kg/day administered through diet for 10 days; type: functional; conditions: 240 h; method in brief: as §4
[33] = tested on: Rattus norvegicus; experiment: Increase in cholesterol level in Wistar rat liver at 439 umol/kg/day administered through diet for 4 days; type: ADME, organism-based; conditions: in vivo, po, 96 h
[34] = tested on: Rattus norvegicus; experiment: Increase in liver weight in Wistar rat at 417 umol/kg/day administered through diet for 10 days; type: ADME, organism-based; conditions: in vivo, po, 240 h
[35] = tested on: Rattus norvegicus; experiment: Hypolipidemic activity in Wistar rat assessed as reduction in plasma cholesterol level at 439 umol/kg/day administered through diet for 4 days; type: functional; conditions: 96 h; method in brief: as §1
[36] = tested on: Rattus norvegicus; experiment: Hypolipidemic activity in Wistar rat assessed as reduction in plasma cholesterol level at 419 umol/kg/day administered through diet for 10 days; type: functional; conditions: 240 h; method in brief: as §1

- Activity [2]: 4%
- Activity [3]: 5%
Structure (SMILES): CCCCCCCCCCCCCCCCOc1ccc(C(=O)O)o1
- inhibition in vivo at 437 µmol/kg [1]: 24%
- inhibition in vivo at 437 µmol/kg [4]: 25%

- Activity [5]: 0%
- Activity [6]: 11%
Structure (SMILES): CCCCCCCC/C=C/CCCCCCCCOc1ccc(C(=O)O)o1
- inhibition in vivo at 351 µmol/kg [7]: 26%
- inhibition in vivo at 351 µmol/kg [8]: 4%

- Activity [10]: 11%
- Activity [11]: 9%
Structure (SMILES): CCCCCCCCCCCCCCCCOc1ccc(C(=O)OCC)cc1
- inhibition in vivo at 422 µmol/kg [9]: 29%
- inhibition in vivo at 422 µmol/kg [12]: 8%

- Activity [15]: 1%
- Activity [16]: 0%
- Activity [18]: 2%
- Activity [19]: 12%
- Activity [21]: 5%
- Activity [23]: 10%
Structure (SMILES): CCCCCCCCCCCCCCCCOc1ccc(C(=O)OC)cc1
- inhibition in vivo at 204 µmol/kg [13]: 0%
- inhibition in vivo at 398 µmol/kg [14]: 14%
- inhibition in vivo at 398 µmol/kg [17]: 40%
- inhibition in vivo at 204 µmol/kg [20]: 23%
- inhibition in vivo at 385 µmol/kg [22]: 63%
- inhibition in vivo at 385 µmol/kg [24]: 20%

- Activity [26]: 2%
- Activity [27]: 7%
- Activity [29]: 15%
- Activity [30]: 9%
- Activity [33]: 9%
- Activity [34]: 0%
Structure (SMILES): CCCCCCCCCCCCCCCOc1ccc(C(=O)OC)cc1
- inhibition in vivo at 439 µmol/kg [25]: 46%
- inhibition in vivo at 417 µmol/kg [28]: 73%
- inhibition in vivo at 417 µmol/kg [31]: 37%
- inhibition in vivo at 419 µmol/kg [32]: 57%
- inhibition in vivo at 439 µmol/kg [35]: 19%
- inhibition in vivo at 419 µmol/kg [36]: 20%

Source: ChEMBL document CHEMBL3272012, “5-(Tetradecyloxy)-2-furancarboxylic acid and related hypolipidemic fatty acid-like alkyloxyarylcarboxylic acids” (J Med Chem, 1977)
